Experimental data from different studies.
Compare with care: the assays were run in different laboratories.
Target: Tyrosine-protein kinase Tec (TEC, Homo sapiens, UniProt P42680)
One construct used (P42680 1-631): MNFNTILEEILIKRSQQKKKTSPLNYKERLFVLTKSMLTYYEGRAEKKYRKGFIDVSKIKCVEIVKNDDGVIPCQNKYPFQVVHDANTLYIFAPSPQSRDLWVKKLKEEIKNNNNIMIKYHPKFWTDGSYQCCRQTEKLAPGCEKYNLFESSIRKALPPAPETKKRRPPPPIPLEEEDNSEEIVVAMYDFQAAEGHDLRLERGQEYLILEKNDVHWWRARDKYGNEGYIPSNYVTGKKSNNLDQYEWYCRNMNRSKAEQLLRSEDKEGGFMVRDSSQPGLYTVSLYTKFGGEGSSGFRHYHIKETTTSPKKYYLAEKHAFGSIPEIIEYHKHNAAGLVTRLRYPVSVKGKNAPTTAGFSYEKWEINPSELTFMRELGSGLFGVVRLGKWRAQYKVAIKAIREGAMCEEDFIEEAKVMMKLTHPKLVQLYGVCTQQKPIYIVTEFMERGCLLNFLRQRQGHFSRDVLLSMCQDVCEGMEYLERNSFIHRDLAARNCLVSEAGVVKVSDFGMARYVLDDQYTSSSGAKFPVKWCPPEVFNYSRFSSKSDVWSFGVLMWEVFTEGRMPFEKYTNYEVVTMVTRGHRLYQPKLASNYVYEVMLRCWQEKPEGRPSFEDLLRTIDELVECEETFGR

For `CCC(=O)N[C@H]1CC[C@@H](C(=O)N(C)c2ccc(-c3nc4ccccc4o3)cc2)C1`, the remaining binding was 100% (cell-free assay, competition with immobilised ligand; 1 µM).
The remaining binding of `FC(F)(F)Oc1cccc(-c2cnc3ccc(-c4ccncc4)nn23)c1` is reported as 99% (binding, competition with immobilised ligand; 5 µM).
The remaining binding of `O=C(c1ccc(Nc2ncc(Cl)c(-c3cc4ccccc4s3)n2)cc1)N1CCC(N2CCCC2)CC1` is reported as 99% (binding, competition with immobilised ligand; 1 µM).
The remaining binding of `COc1cnc(Nc2cccc(S(N)(=O)=O)c2)nc1N1CCN(c2ccccc2)CC1` is reported as 85% (binding, competition with immobilised ligand; 1 µM).
The remaining binding of `c1cnn2ncc(-c3ccnc(N4CCC45COC5)n3)c2c1` is reported as 99% (binding; 1 µM).
`C[C@@H](c1ccc(-n2cnc3c(N)ncnc32)cc1)N1CCc2nn(C)c(Cc3ccccc3)c2C1=O` gave a remaining binding of 63% (binding, competition with immobilised ligand; 0.1 µM).
`C[C@@H]1CCN(c2nccc(-c3cnn4ncccc34)n2)C1` gave a remaining binding of 90% (binding; 1 µM).
With `c1cncc(-c2cccc(Nc3nccc(NC4CCCCC4)n3)c2)c1` the remaining binding was 94% (binding, competition with immobilised ligand; 10 µM).
`O=C(NCCCN1CCOCC1)c1ccc(Nc2ncc(Cl)c(-c3ccc(Cl)s3)n2)cc1` gave a remaining binding of 100% (binding, competition with immobilised ligand; 1 µM).
`O=C(O)[C@H]1[C@H](Cn2nnc3ccccc3c2=O)CC[C@@H]1C(=O)c1ccc(OCCC2CCOCC2)cc1` gave a remaining binding of 100% (binding, competition with immobilised ligand; 1 µM).
`O=C(Nc1c[nH]nc1C(=O)NC1CCNCC1)c1cc(F)cc(F)c1` has a remaining binding of 100% (binding, competition with immobilised ligand; 1 µM).
The remaining binding of `COc1ccnn2ncc(-c3ccnc(N(C)C)n3)c12` is reported as 93% (binding; 1 µM).
With `CSc1cccnc1N1CCN(Cc2nc3ccccc3[nH]2)CC1` the remaining binding was 90% (binding, competition with immobilised ligand; 1 µM).
The remaining binding of `N[C@@H]1CCN(c2nccc(-c3cnn4ncccc34)n2)C1` is reported as 95% (binding; 1 µM).
With `Cc1cnc(Nc2ccc(C(=O)N3CCC(N4CCCC4)CC3)cc2)nc1-c1cc2ccccc2s1` the remaining binding was 100% (binding, competition with immobilised ligand; 1 µM).
For `O=c1nc(-c2ccccn2)sc2ccccc12`, the remaining binding was 82% (binding, competition with immobilised ligand; 1 µM).
`Cc1cnn2ncc(-c3ccnc(N(C)C)n3)c2c1` has a remaining binding of 100% (binding; 1 µM).
The remaining binding of `CCS(=O)(=O)c1cc2cc(C[C@@](O)(CC(C)(C)c3ccc(F)cc3C(N)=O)C(F)(F)F)[nH]c2cn1` is reported as 100% (cell-free assay, competition with immobilised ligand; 1 µM).
`COc1ncc2cc3ccccc3nc2c1C#N` gave a remaining binding of 100% (binding, competition with immobilised ligand; 5 µM).
`CN(C)c1nccc(-c2cnc3ncccn23)n1` has a remaining binding of 100% (binding; 1 µM).
`C[C@@H]1CN(c2cc(-c3n[nH]c4ccc(OC5(C)CC5)cc34)ncn2)C[C@H](C)O1` gave a remaining binding of 74% (cell-free assay, competition with immobilised ligand; 0.1 µM).
